Data: paper PMC5634372 (International Journal of Nanomedicine, 2017)

Columns and labels:
MDA-MB-231 xenografts = test: Xenograft model of TNBC, tumor growth; assay type: in vivo, SCID mice; conditions: 10 mg/kg iv twice a week for 2 weeks, vs vehicle control
Method in brief: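 Female SCID mice (7–8 weeks) given s.c. rear-flank 1×10^6 MDA-MB-231 cells in 0.1 mL 50% Matrigel. At 100 mm3, randomized (eight per group). Dosed via tail vein twice weekly for 2 weeks with free or SMA-micelle test compound, or vehicle (100 μL; SMA in NaOH, pH 7.4). Tumor volume (L×W×H) by electronic calipers, two independent measurements bi-weekly. Euthanized day 24.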

[1] = system: xenograft model of colon cancer; conditions: cited from earlier work
TNBC cell lines = conditions: cited from earlier work

Structure (SMILES): COc1cc(C=C2CN(C)CC(=Cc3cc(OC)c(OC)c(OC)c3)C2=O)cc(OC)c1OC [RL71, 3,5-bis(3,4,5-trimethoxybenzylidene)-1-methylpiperidine-4-one]
- tumor growth (MDA-MB-231 xenografts): unable to suppress tumor growth
- body weight ([1]; 4 mg/kg, after 15 days): nonsignificant loss of body weight
- tumor growth ([1]; 4 mg/kg/day intraperitoneally for 14 days): significantly suppressed tumor growth
- liver or spleen weight ([1]; intraperitoneal administration for 2 weeks): did not alter liver or spleen weight
- growth rate of colon tumors following treatment ([1]; over 15 days, 4 mg/kg/day ip): 400%
- apoptosis and cell cycle effect (TNBC cell lines; 1 µM, several TNBC cell lines): induced apoptosis and elicited G2/M phase cell cycle arrest
- cytotoxic potency relative to curcumin (TNBC cell lines; greater than curcumin): 20 fold
